Measured values taken from ChEMBL document CHEMBL4811225 (J Med Chem, 2021).
Where a SMILES comes first, the peptide text is derived from it. Bridges are numbered along the chain shown (N, C = ends).

Tests used:
Homo sapiens [1] = species on record: Homo sapiens; experiment: Selectivity ratio of IC50 for human alpha2beta4 nAChR to IC50 for human alpha6/alpha3beta4 nAChR
Method in brief: (§1)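 Ratio of each subtype's IC50, from TEVC inhibition of ACh-evoked currents in X. laevis oocytes, to the IC50 at the same species' α6/α3β4 nAChR; IC50 values with 95% CI, n = number of oocytes.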

[2] = target: Neuronal acetylcholine receptor; alpha4/beta2 (Rattus norvegicus, UniProt P09483+P12390); format: cell-based, Oocyte
Homo sapiens [3] = species on record: Homo sapiens; experiment: Selectivity ratio of IC50 for human alpha4beta4 nAChR to IC50 for human alpha6/alpha3beta4 nAChR; method in brief: as §1
[4] = target: Neuronal acetylcholine receptor; alpha2/beta4 (Rattus norvegicus, UniProt P12389+P12392); experiment: Inhibition of rat alpha2beta4 nAChR expressed in Xenopus laevis oocytes assessed as inhibition of acetylcholine-induced current response by two-electrode voltage-clamp method; format: cell-based, Oocyte
Method in brief: (§2)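 TEVC on stage IV–V oocytes 1–5 days after equal-ratio cRNA injection (α2β4, α3β4, α4β4, α7). ACh 300 μM, 1 s pulses at 60 s intervals under frog saline perfusion. Peptide perfused to 1 μM, normalized to average of three control responses; higher concentrations by 5 min static bath. IC50 with 95% CI, n oocytes.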

Rattus norvegicus [5] = species on record: Rattus norvegicus; experiment: Selectivity ratio of IC50 for rat alpha4beta2 nAChR to IC50 for rat alpha6/alpha3beta4 nAChR; method in brief: as §1
[6] = target: Neuronal acetylcholine receptor subunit alpha-7 (Homo sapiens, UniProt P36544); experiment: Inhibition of human alpha7 nAChR expressed in Xenopus laevis oocytes assessed as inhibition of acetylcholine-induced current response by two-electrode voltage-clamp method; format: cell-based, Oocyte; method in brief: as §2
[7] = target: Neuronal acetylcholine receptor; alpha9/alpha10 (Homo sapiens, UniProt Q9GZZ6+Q9UGM1); experiment: Inhibition of human alpha9alpha10 nAChR expressed in Xenopus laevis oocytes assessed as inhibition of acetylcholine-induced current response by two-electrode voltage-clamp method; format: cell-based, Oocyte
Method in brief: (§3)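 Two-electrode voltage clamp of stage IV–V oocytes 1–5 days after equal-ratio cRNA injection; ACh 100 μM (β2-containing subtypes, α9α10), 1 s every 60 s in frog saline. Peptide perfused up to 1 μM, responses normalized to mean of three control responses; above 1 μM, 5 min static bath. IC50 with 95% CI; n = oocytes.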

Rattus norvegicus [8] = species on record: Rattus norvegicus; experiment: Selectivity ratio of IC50 for rat alpha2beta4 nAChR to IC50 for rat alpha6/alpha3beta4 nAChR; method in brief: as §1
[9] = target: Neuronal acetylcholine receptor; alpha3/beta4 (Rattus norvegicus, UniProt P04757+P12392); format: cell-based, Oocyte
Sequence of Neuronal acetylcholine receptor; alpha3/beta4 (Rattus norvegicus, UniProt P04757+P12392) (P04757 whole entry): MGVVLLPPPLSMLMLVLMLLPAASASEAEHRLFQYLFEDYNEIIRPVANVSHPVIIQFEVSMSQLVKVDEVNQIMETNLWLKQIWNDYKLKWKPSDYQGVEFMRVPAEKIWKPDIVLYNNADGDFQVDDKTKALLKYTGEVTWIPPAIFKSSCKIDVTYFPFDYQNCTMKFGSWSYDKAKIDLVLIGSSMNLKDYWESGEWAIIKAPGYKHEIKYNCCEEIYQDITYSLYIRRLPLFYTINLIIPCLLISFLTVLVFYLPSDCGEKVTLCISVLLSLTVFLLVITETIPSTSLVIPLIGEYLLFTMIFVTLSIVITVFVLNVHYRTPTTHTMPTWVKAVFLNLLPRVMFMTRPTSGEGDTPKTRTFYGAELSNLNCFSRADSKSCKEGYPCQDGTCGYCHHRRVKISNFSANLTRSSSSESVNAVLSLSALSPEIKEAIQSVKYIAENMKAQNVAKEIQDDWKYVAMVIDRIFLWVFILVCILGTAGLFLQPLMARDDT
Sequence of Neuronal acetylcholine receptor; alpha3/beta4 (Rattus norvegicus, UniProt P04757+P12392) (P12392 whole entry): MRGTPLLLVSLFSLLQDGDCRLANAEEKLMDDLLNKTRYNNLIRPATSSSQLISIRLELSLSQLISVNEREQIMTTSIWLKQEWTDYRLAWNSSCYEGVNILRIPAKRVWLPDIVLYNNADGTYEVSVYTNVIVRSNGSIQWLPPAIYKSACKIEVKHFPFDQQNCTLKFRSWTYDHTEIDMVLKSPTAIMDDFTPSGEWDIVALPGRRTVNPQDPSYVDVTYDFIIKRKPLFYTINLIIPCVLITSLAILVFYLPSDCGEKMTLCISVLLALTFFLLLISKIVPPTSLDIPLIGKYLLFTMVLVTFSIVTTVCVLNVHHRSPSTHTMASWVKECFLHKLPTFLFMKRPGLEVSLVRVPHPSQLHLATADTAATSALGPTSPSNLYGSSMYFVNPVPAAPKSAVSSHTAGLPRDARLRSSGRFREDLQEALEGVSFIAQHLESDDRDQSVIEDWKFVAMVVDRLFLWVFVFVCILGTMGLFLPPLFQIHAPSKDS

[10] = target: Nicotinic acetylcholine receptor alpha9/alpha10 (Rattus norvegicus, UniProt P43144+Q9JLB5); experiment: Inhibition of rat alpha9alpha10 nAChR expressed in Xenopus laevis oocytes assessed as inhibition of acetylcholine-induced current response by two-electrode voltage-clamp method; format: cell-based, Oocyte; method in brief: as §3
[11] = target: Nicotinic acetylcholine receptor alpha6/alpha3/beta2/beta3 (Rattus norvegicus, UniProt P04757+P12390+P12391+P43143); format: cell-based, Oocyte
Sequence of Nicotinic acetylcholine receptor alpha6/alpha3/beta2/beta3 (P04757 whole entry): as the sequence (P04757 whole entry) above
Sequence of Nicotinic acetylcholine receptor alpha6/alpha3/beta2/beta3 (P12390 whole entry): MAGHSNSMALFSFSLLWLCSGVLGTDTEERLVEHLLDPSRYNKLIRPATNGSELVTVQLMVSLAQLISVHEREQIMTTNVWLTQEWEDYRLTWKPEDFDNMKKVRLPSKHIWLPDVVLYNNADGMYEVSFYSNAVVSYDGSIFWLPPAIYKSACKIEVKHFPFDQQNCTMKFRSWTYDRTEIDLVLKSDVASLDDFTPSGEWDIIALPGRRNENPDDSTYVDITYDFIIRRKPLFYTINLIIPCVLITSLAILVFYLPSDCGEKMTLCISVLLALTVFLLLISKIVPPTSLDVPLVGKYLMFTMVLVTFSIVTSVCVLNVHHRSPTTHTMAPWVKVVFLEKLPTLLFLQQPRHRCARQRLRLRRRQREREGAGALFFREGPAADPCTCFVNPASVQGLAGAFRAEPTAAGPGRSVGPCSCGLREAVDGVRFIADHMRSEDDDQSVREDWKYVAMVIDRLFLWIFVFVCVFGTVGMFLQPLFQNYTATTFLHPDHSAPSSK
Sequence of Nicotinic acetylcholine receptor alpha6/alpha3/beta2/beta3 (P12391 whole entry): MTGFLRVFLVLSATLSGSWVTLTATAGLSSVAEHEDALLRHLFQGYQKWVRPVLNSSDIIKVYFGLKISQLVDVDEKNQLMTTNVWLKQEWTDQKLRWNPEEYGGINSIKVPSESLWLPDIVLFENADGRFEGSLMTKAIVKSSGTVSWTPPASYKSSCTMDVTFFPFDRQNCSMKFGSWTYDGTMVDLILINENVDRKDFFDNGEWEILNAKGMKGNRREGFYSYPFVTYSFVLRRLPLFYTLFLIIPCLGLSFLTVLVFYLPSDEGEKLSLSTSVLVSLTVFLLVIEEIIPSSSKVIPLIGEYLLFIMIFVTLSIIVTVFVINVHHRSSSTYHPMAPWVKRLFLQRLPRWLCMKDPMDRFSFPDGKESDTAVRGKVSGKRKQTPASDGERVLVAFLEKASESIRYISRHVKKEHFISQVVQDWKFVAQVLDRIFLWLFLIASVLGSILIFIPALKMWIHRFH
Sequence of Nicotinic acetylcholine receptor alpha6/alpha3/beta2/beta3 (P43143 whole entry): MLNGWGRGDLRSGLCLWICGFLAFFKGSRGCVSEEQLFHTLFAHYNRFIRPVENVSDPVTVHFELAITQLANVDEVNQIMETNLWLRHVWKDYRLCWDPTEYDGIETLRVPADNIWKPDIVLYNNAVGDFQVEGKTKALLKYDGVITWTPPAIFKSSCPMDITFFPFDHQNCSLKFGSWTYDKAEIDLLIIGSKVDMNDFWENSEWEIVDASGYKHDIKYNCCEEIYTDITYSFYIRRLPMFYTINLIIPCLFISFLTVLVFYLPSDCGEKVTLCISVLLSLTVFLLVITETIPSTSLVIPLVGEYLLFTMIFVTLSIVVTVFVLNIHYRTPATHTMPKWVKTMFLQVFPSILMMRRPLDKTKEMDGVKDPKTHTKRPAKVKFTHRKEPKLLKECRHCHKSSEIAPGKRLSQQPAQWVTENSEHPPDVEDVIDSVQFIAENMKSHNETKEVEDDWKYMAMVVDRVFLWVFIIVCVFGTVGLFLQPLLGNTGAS

Rattus norvegicus [12] = species on record: Rattus norvegicus; experiment: Selectivity ratio of IC50 for rat alpha4beta4 nAChR to IC50 for rat alpha6/alpha3beta4 nAChR; method in brief: as §1
[13] = target: Neuronal acetylcholine receptor; alpha3/beta2 (Homo sapiens, UniProt P17787+P32297); experiment: Inhibition of human alpha3beta2 nAChR expressed in Xenopus laevis oocytes assessed as inhibition of acetylcholine-induced current response by two-electrode voltage-clamp method; format: cell-based, Oocyte; method in brief: as §3
[14] = target: Neuronal acetylcholine receptor; alpha3/alpha6/beta2/beta3 (Homo sapiens, UniProt P17787+P32297+Q05901+Q15825); experiment: Inhibition of human alpha6/alpha3beta2beta3 nAChR expressed in Xenopus laevis oocytes assessed as inhibition of acetylcholine-induced current response by two-electrode voltage-clamp method; format: cell-based, Oocyte; method in brief: as §3
Homo sapiens [15] = species on record: Homo sapiens; experiment: Selectivity ratio of IC50 for human alpha9alpha10 nAChR to IC50 for human alpha6/alpha3beta4 nAChR; method in brief: as §1
[16] = target: Neuronal acetylcholine receptor; alpha2/beta2 (Homo sapiens, UniProt P17787+Q15822); experiment: Inhibition of human alpha2beta2 nAChR expressed in Xenopus laevis oocytes assessed as inhibition of acetylcholine-induced current response by two-electrode voltage-clamp method; format: cell-based, Oocyte; method in brief: as §3
Oocyte = experiment: Inhibition of human alpha4beta4 nAChR expressed in Xenopus laevis oocytes assessed as inhibition of acetylcholine-induced current response at 10 uM by two-electrode voltage-clamp method relative to control; format: cell-based
Method in brief: (§4)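 Stage IV–V X. laevis oocytes expressing equal-ratio cRNAs of α2β4, α3β4, α4β4 or α7 subunits; TEVC 1–5 days after injection. ACh 300 μM, 1 s at 60 s intervals. 10 μM peptide as 5 min static bath, normalized to ACh response after 5 min bath of control saline; mean ± SD, n = 4.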

[17] = target: Neuronal acetylcholine receptor subunit alpha-7 (Rattus norvegicus, UniProt Q05941); format: cell-based, Oocyte
Sequence of Neuronal acetylcholine receptor subunit alpha-7 (Rattus norvegicus, UniProt Q05941) (Q05941 whole entry): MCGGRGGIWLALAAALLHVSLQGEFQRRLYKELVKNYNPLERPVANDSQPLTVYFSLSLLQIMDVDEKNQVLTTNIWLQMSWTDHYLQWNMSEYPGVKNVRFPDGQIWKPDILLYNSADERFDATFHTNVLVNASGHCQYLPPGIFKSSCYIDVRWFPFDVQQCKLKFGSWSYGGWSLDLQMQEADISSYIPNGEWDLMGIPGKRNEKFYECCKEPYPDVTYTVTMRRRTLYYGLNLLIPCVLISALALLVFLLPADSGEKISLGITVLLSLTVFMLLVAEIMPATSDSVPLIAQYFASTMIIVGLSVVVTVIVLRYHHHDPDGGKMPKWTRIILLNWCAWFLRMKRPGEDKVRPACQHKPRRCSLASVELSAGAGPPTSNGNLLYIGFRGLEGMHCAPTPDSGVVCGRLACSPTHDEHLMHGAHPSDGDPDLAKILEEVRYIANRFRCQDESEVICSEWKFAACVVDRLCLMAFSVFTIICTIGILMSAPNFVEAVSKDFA

Rattus norvegicus [18] = species on record: Rattus norvegicus; experiment: Selectivity ratio of IC50 for rat alpha2beta2 nAChR to IC50 for rat alpha6/alpha3beta4 nAChR; method in brief: as §1
Homo sapiens [19] = species on record: Homo sapiens; experiment: Selectivity ratio of IC50 for human alpha2beta2 nAChR to IC50 for human alpha6/alpha3beta4 nAChR; method in brief: as §1
[20] = target: Neuronal acetylcholine receptor; alpha3/beta2 (Rattus norvegicus, UniProt P04757+P12390); format: cell-based, Oocyte
[21] = target: Neuronal acetylcholine receptor; alpha3/beta4 (Homo sapiens, UniProt P30926+P32297); experiment: Inhibition of human alpha3beta4 nAChR expressed in Xenopus laevis oocytes assessed as inhibition of acetylcholine-induced current response by two-electrode voltage-clamp method; format: cell-based, Oocyte; method in brief: as §2
[22] = target: Neuronal acetylcholine receptor; alpha2/beta4 (Rattus norvegicus) (UniProt P12389+P12392); experiment: Inhibition of rat alpha2beta4 nAChR expressed in Xenopus laevis oocytes assessed as inhibition of acetylcholine-induced current response at 10 uM by two-electrode voltage-clamp method relative to control; format: cell-based; conditions: Oocyte; method in brief: as §4
[23] = target: Nicotinic acetylcholine receptor alpha6/alpha3/beta4 (Rattus norvegicus, UniProt P04757+P12392+P43143); format: cell-based, Oocyte
Sequence of Nicotinic acetylcholine receptor alpha6/alpha3/beta4 (P04757 whole entry): as the sequence (P04757 whole entry) above
Sequence of Nicotinic acetylcholine receptor alpha6/alpha3/beta4 (P12392 whole entry): as the sequence (P12392 whole entry) above
Sequence of Nicotinic acetylcholine receptor alpha6/alpha3/beta4 (P43143 whole entry): as the sequence (P43143 whole entry) above

Rattus norvegicus [24] = species on record: Rattus norvegicus; experiment: Selectivity ratio of IC50 for rat alpha3beta4 nAChR to IC50 for rat alpha6/alpha3beta4 nAChR; method in brief: as §1
Homo sapiens [25] = species on record: Homo sapiens; experiment: Selectivity ratio of IC50 for human alpha6/alpha3beta2beta3 nAChR to IC50 for human alpha6/alpha3beta4 nAChR; method in brief: as §1
Homo sapiens [26] = species on record: Homo sapiens; experiment: Selectivity ratio of IC50 for human alpha4beta2 nAChR to IC50 for human alpha6/alpha3beta4 nAChR; method in brief: as §1
[27] = target: Neuronal acetylcholine receptor; alpha2/beta2 (Rattus norvegicus, UniProt P12389+P12390); experiment: Inhibition of rat alpha2beta2 nAChR expressed in Xenopus laevis oocytes assessed as inhibition of acetylcholine-induced current response by two-electrode voltage-clamp method; format: cell-based, Oocyte; method in brief: as §3
[28] = Inhibition of human alpha4beta4 nAChR expressed in Xenopus laevis oocytes assessed as inhibition of acetylcholine-induced current response by two-electrode voltage-clamp method; format: cell-based; conditions: Oocyte; method in brief: as §2
[29] = target: Neuronal acetylcholine receptor; alpha4/beta2 (Homo sapiens, UniProt P17787+P43681); experiment: Inhibition of human alpha4beta2 nAChR expressed in Xenopus laevis oocytes assessed as inhibition of acetylcholine-induced current response by two-electrode voltage-clamp method; format: cell-based, Oocyte; method in brief: as §3
[30] = target: Neuronal acetylcholine receptor; alpha4/beta4 (Rattus norvegicus) (UniProt P09483+P12392); experiment: Inhibition of rat alpha4beta4 nAChR expressed in Xenopus laevis oocytes assessed as inhibition of acetylcholine-induced current response at 10 uM by two-electrode voltage-clamp method relative to control; format: cell-based; conditions: Oocyte; method in brief: as §4
[31] = target: Neuronal acetylcholine receptor; alpha4/beta4 (Rattus norvegicus, UniProt P09483+P12392); format: cell-based, Oocyte

CC(C)C[C@@H]1NC(=O)[C@H](C)NC(=O)[C@H](CCCNC(=N)N)NC(=O)[C@H](Cc2cnc[nH]2)NC(=O)[C@H](CCCNC(=N)N)NC(=O)[C@H](C)NC(=O)[C@H](CCCNC(=N)N)NC(=O)[C@@H]2CSSC[C@H](NC(=O)CN)C(=O)N[C@@H](CSSC[C@@H](C(N)=O)NC1=O)C(=O)N[C@@H](CO)C(=O)N[C@@H](Cc1cnc[nH]1)C(=O)N1CCC[C@H]1C(=O)N[C@@H](C(C)C)C(=O)N2 (H-GCCSHPVCRARHRALC-NH2; disulfide 2-8, 3-16)
Ratio IC50 (Homo sapiens [1]): > 1800
IC50 [2]: > 10 µM
Ratio IC50 (Homo sapiens [3]): > 1800
IC50 [4]: > 10 µM
Ratio IC50 (Rattus norvegicus [5]): > 3180
IC50 [6]: 5.56 µM
IC50 [7]: 0.576 µM
Ratio IC50 (Rattus norvegicus [8]): > 3180
IC50 [9]: > 10 µM
IC50 [10]: 0.667 µM
IC50 [11]: 0.00314 µM
Ratio IC50 (Rattus norvegicus [12]): > 3180
IC50 [13]: 12.2 µM
IC50 [14]: 0.00555 µM
Ratio IC50 (Homo sapiens [15]): 104
IC50 [16]: > 10 µM
inhibition (Oocyte): 92%
IC50 [17]: 3.94 µM
Ratio IC50 (Rattus norvegicus [18]): > 3180
Ratio IC50 (Homo sapiens [19]): > 1800
IC50 [20]: 9.51 µM
IC50 [21]: 9.06 µM
inhibition [22]: 85%
IC50 [23]: > 10 µM
Ratio IC50 (Rattus norvegicus [24]): > 3180
Ratio IC50 (Homo sapiens [25]): 1
Ratio IC50 (Homo sapiens [26]): > 1800
IC50 [27]: > 10 µM
IC50 [28]: > 10 µM
IC50 [29]: > 10 µM
inhibition [30]: 82%

CC(C)C[C@@H]1NC(=O)[C@H](C)NC(=O)[C@@H]2CCCN2C(=O)[C@H](CCC(=O)O)NC(=O)[C@H](CCCNC(=N)N)NC(=O)[C@H](C)NC(=O)[C@H](Cc2cnc[nH]2)NC(=O)[C@@H]2CSSC[C@H](NC(=O)CN)C(=O)N[C@@H](CSSC[C@@H](C(N)=O)NC1=O)C(=O)N[C@@H](CO)C(=O)N[C@@H](Cc1cnc[nH]1)C(=O)N1CCC[C@H]1C(=O)N[C@@H](Cc1cnc[nH]1)C(=O)N2 (H-GCCSHPHCHAREPALC-NH2; disulfide 2-8, 3-16)
IC50 [2]: > 10 µM
IC50 [9]: > 10 µM
IC50 [11]: 0.0438 µM
IC50 [17]: > 10 µM
IC50 [20]: > 10 µM
IC50 [23]: 0.0438 µM
IC50 [31]: > 10 µM
